The results in this text go back to ChEMBL document CHEMBL2311390, “Synthesis and preliminary evaluation of pharmacological properties of some piperazine derivatives of xanthone” (Bioorg Med Chem, 2013).

The test system of data set [1] is Rattus norvegicus. Briefly: Hypotensive activity in normotensive Wistar rat assessed as reduction of systolic blood pressure at 0.1 to 5 mg/kg, iv. It is filed as functional, Artery. Also noted: scale not given: the % may be the effect or the level left. The note with it: dose mg/kg 0.1-5. The essentials: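 Male normotensive Wistar rats were anaesthetised with thiopental 75 mg/kg ip. The right carotid artery was cannulated with heparinised saline for pressure recording. After 5 min of stabilisation, compound was injected into the tail vein at 1 mL/kg. Systolic and diastolic pressure were followed up to 60 min. Data are means ± SEM of 5–6 rats, analysed by one-way ANOVA.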

For data set [2], the system named is Rattus norvegicus. Kind of data set: Cardiotoxicity in Wistar rat assessed as QT interval at 10 mg/kg, iv after 15 mins by ECG analysis. It counts as toxicity, organism-based. Also noted: dose 10 mg/kg, route intravenous. The conditions noted are these: in vivo, 0.25 h. Summed up: (§1)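 Male normotensive Wistar rats, 170–350 g, six per group. Compound given iv at a constant volume of 1 mL/kg. ECG was recorded just before dosing and at 1, 5 and 15 min after. PQ, QRS and QT intervals and heart rate were read from the trace. Groups were compared by one-way ANOVA.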

Data set [3] concerns Rattus norvegicus. Kind of data set: Cardiotoxicity in Wistar rat assessed as QT interval at 10 mg/kg, iv after 5 mins by ECG analysis. It is filed as toxicity, organism-based. Also noted: dose 10 mg/kg, route intravenous. The note with it: in vivo. Summed up: as §1
For data set [4], the system named is Rattus norvegicus. Briefly: Cardiotoxicity in Wistar rat assessed as PQ interval at 10 mg/kg, iv after 10 mins by ECG analysis. It counts as toxicity, organism-based. Details: dose 10 mg/kg, route intravenous. The conditions noted are these: in vivo.
Data set [5] deals with Rattus norvegicus. Kind of data set: Cardiotoxicity in Wistar rat assessed as hear beats per min at 10 mg/kg, iv after 5 mins by ECG analysis. It is filed as toxicity, organism-based. Details: dose 10 mg/kg, route intravenous. The conditions noted are these: in vivo. Summed up: as §1
Data set [6] has as its target T1, Adrenergic receptor alpha-1 (Rattus norvegicus, UniProt P15823+P23944+P43140).
T1 sequence (P15823 whole entry): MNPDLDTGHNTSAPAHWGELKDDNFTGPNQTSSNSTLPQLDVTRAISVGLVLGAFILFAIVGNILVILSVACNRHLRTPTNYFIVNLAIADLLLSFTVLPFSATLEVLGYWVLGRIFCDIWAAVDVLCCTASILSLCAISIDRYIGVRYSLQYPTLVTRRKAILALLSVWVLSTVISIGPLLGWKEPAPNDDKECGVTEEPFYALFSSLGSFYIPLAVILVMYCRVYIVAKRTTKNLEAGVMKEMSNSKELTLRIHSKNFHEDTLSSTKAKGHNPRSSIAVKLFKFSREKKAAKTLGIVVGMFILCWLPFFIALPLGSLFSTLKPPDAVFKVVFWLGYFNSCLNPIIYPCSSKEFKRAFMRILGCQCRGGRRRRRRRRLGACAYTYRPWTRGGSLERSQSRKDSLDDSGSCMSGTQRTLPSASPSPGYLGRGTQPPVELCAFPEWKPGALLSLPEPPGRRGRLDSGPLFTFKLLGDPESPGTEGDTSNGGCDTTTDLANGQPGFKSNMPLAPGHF
T1 sequence (P23944 whole entry): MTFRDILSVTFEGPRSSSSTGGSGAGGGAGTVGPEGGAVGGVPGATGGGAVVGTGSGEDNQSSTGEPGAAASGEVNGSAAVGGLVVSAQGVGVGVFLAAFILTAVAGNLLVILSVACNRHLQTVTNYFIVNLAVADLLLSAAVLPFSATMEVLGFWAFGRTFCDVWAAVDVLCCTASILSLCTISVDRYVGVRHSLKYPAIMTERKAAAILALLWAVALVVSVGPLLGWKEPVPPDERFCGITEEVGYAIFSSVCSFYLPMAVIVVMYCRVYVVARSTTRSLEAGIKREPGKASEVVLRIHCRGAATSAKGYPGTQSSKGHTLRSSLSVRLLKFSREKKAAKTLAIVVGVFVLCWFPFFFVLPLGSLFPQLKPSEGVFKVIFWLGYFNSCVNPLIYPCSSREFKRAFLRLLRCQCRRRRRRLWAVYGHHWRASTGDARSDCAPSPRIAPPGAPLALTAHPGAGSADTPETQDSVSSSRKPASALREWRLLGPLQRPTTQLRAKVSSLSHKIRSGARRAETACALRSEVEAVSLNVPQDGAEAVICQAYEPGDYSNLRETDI
T1 sequence (P43140 whole entry): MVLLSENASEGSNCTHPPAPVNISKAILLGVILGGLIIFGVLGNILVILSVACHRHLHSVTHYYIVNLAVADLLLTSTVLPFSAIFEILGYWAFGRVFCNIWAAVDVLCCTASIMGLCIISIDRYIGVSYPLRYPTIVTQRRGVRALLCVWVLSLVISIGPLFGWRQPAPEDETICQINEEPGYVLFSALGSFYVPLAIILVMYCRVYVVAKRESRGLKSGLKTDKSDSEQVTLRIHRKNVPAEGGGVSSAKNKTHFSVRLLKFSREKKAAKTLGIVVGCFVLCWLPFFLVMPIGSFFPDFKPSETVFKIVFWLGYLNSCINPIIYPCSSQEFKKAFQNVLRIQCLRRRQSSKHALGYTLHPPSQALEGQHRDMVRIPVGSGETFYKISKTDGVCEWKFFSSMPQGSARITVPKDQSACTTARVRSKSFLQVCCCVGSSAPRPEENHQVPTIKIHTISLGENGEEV
Kind of data set: Displacement of [3H]-prazosin from alpha1-adrenergic receptor in rat cerebral cortex by liquid scintillation counting. It counts as tissue-based. Summed up:
(§2)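 Rat cerebral cortex was homogenised in ice-cold 50 mM Tris-HCl pH 7.6 and spun at 20,000 g for 20 min at 0–4 °C, then washed once. Radioligands: [3H]prazosin 0.2 nM for α1, [3H]clonidine 2 nM for α2, [3H]CGP-12177 0.2 nM for β1. Test compounds were run at 7–8 concentrations from 10^-11 to 10^-4 M. Nonspecific binding was defined with phentolamine (α1), clonidine (α2) or propranolol (β1). Counting was by liquid scintillation, in duplicate. Ki was derived by Cheng–Prusoff from 2–3 experiments.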
On the technique in general: In a radioligand displacement assay an active substance lowers the binding of a labelled ligand.

The subject of data set [7] is Rattus norvegicus. Briefly: Cardiotoxicity in Wistar rat assessed as QRS interval at 10 mg/kg, iv after 15 mins by ECG analysis. It is filed as toxicity, organism-based. Also noted: dose 10 mg/kg, route intravenous. The conditions noted are these: in vivo, 0.25 h. The essentials: as §1
Data set [8] deals with Rattus norvegicus. Briefly: Cardiotoxicity in Wistar rat assessed as QRS interval at 10 mg/kg, iv after 5 mins by ECG analysis. It counts as toxicity, organism-based. Also noted: dose 10 mg/kg, route intravenous. The note with it: in vivo. Summed up: as §1
The test system of data set [9] is Rattus norvegicus. Kind of data set: Cardiotoxicity in Wistar rat assessed as PQ interval at 10 mg/kg, iv after 5 mins by ECG analysis. It is filed as toxicity, organism-based. Also noted: dose 10 mg/kg, route intravenous. The conditions noted are these: in vivo. Summed up: as §1
In data set [10] the test system is Rattus norvegicus. Kind of data set: Cardiotoxicity in Wistar rat assessed as PQ interval at 10 mg/kg, iv after 15 mins by ECG analysis. It counts as toxicity, organism-based. Also noted: dose 10 mg/kg, route intravenous. The note with it: in vivo, 0.25 h. The essentials: as §1
A short description of data set [11]: Displacement of [3H]CGP-12177 from beta1-adrenergic receptor in rat cerebral cortex by liquid scintillation counting. It counts as tissue-based. Summed up:
as §2

The subject of data set [12] is Rattus norvegicus. Briefly: Cardiotoxicity in Wistar rat assessed as QT interval at 10 mg/kg, iv after 10 mins by ECG analysis. It counts as toxicity, organism-based. Also noted: dose 10 mg/kg, route intravenous. The note with it: in vivo.
Data set [13] deals with Rattus norvegicus. Kind of data set: Cardiotoxicity in Wistar rat assessed as hear beats per min at 10 mg/kg, iv after 10 mins by ECG analysis. It is filed as toxicity, organism-based. Also noted: dose 10 mg/kg, route intravenous. The note with it: in vivo.
For data set [14], the system named is Rattus norvegicus. Kind of data set: Cardiotoxicity in Wistar rat assessed as QRS interval at 10 mg/kg, iv after 10 mins by ECG analysis. It is filed as toxicity, organism-based. Details: dose 10 mg/kg, route intravenous. The conditions noted are these: in vivo.
Data set [15] has as its system Rattus norvegicus. Kind of data set: Cardiotoxicity in Wistar rat assessed as hear beats per min at 10 mg/kg, iv after 15 mins by ECG analysis. It counts as toxicity, organism-based. Also noted: dose 10 mg/kg, route intravenous. The conditions noted are these: in vivo, 0.25 h. Summed up: as §1
Data set [16] has as its target T2, Adrenergic receptor alpha-2 (Rattus norvegicus, UniProt P22086+P19328+P22909).
T2 sequence (P22086 whole entry): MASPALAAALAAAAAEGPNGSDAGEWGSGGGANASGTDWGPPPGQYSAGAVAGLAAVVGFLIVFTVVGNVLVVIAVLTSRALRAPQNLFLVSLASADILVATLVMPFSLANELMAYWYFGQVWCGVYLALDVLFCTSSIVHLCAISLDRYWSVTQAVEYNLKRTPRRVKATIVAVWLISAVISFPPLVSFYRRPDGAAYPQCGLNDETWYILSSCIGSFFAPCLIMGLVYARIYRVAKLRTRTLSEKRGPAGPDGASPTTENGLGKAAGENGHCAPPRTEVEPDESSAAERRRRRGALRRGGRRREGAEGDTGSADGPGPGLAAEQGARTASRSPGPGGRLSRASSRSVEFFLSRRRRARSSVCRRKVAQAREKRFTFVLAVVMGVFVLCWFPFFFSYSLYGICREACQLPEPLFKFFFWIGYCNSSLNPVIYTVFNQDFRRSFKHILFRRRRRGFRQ
T2 sequence (P19328 whole entry): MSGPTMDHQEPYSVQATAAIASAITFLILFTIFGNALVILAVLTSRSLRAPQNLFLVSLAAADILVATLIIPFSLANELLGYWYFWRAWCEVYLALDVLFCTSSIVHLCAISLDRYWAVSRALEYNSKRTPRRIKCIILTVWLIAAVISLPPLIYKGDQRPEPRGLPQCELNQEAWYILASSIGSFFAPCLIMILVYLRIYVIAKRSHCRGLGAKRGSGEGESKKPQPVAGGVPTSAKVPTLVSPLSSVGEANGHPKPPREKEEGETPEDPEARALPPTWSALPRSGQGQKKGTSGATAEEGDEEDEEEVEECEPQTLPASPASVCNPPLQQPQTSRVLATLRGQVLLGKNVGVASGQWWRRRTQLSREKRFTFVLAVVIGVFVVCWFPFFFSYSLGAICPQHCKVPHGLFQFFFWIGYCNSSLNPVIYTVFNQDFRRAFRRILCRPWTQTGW
T2 sequence (P22909 whole entry): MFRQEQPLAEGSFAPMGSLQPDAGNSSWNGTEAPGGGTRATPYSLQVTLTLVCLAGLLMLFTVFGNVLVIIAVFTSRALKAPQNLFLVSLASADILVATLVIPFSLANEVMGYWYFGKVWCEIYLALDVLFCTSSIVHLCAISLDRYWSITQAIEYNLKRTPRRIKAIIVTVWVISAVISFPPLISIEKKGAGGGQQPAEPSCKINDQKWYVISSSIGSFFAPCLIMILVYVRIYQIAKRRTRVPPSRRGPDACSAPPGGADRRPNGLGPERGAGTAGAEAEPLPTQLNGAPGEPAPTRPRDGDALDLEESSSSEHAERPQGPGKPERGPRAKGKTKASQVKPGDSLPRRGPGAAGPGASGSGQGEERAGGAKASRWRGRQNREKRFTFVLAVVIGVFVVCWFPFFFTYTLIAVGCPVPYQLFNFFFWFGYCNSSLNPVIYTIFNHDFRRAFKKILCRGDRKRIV
Briefly: Displacement of [3H]clonidine from alpha2-adrenergic receptor in rat cerebral cortex by liquid scintillation counting. It counts as tissue-based. The essentials: as §2

The subject of data set [17] is Rattus norvegicus. Briefly: Antiarrhythmic activity in iv dosed Wistar rat adrenaline-induced arrhythmia model assessed as reduction of heart-rhythm disturbance administered 15 mins adrenaline-challenge. It is filed as functional. The conditions noted are these: 0.25 h. The essentials: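 Anaesthetised male Wistar rats (thiopental 75 mg/kg ip). Test compound iv at 1 mL/kg, given 15 min before adrenaline 20 µg/kg iv. Activity means no premature beats and inhibition of arrhythmia, judged against a control group. There were three dose groups of six rats. ED50 with confidence limits was calculated by the Litchfield–Wilcoxon method.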

For the compound `CC(C)NCC(O)COc1ccc2c(=O)c3ccccc3oc2c1` (centres undefined), the Activity in the data set on Rattus norvegicus [1] stood at 7%.

Turning to `COc1ccc(N2CCN(CCCOc3cccc4c(=O)c5ccccc5oc34)CC2)cc1.Cl`, the Activity is 82.4 ms in the data set on Rattus norvegicus [2]; 79.4 ms with Rattus norvegicus [3]; 43.7 ms in the data set with Rattus norvegicus [4]; 323 bpm in the data set on Rattus norvegicus [5]; 24.2 ms in the data set on Rattus norvegicus [7]; 22.8 ms in the data set on Rattus norvegicus [8]. Moreover, the Activity with Rattus norvegicus [9] is 43.5 ms; with Rattus norvegicus [10], 43.7 ms; with Rattus norvegicus [12], 80.2 ms; in the data set with Rattus norvegicus [13], 317.4 bpm; in the data set on Rattus norvegicus [14] it was 23.6 ms; with Rattus norvegicus [15], 311.4 bpm. Also, the Ki is 1.1 µM in data set [6] and 31.6 µM in data set [11].

For `COc1ccccc1N1CCN(CCCOc2cccc3c(=O)c4ccc(Cl)cc4oc23)CC1.Cl`, the Ki was found to be 5.5 µM in [16], 0.082 µM in data set [6] and 4.5 µM in data set [11].

On to `COc1ccccc1OCCNCC(O)COc1cccc2[nH]c3ccccc3c12` (centres undefined) [CARVEDILOL], for which the ED50 in the data set on Rattus norvegicus [17] was 0.25 mg/kg.

One may read the Ki as a measure of affinity in units of concentration, obtained from inhibition or displacement. What is called ED50 is the dose that gives a 50% effect, or the effect in half of the subjects.
